{"source": "paper PMC4210426", "about": "(The Journal of General Physiology, 2014)", "key": {"BK channel G311 mutant": {"test_system": "BK channel G311 mutant", "details": "ref Zhou et al., 2010; cited from earlier work"}, "BK channels (mSlo1) [1]": {"biological_target": "T1, BK channels (mSlo1) (Mus musculus, UniProt Q08460)", "T1 sequence (Q08460 whole entry)": "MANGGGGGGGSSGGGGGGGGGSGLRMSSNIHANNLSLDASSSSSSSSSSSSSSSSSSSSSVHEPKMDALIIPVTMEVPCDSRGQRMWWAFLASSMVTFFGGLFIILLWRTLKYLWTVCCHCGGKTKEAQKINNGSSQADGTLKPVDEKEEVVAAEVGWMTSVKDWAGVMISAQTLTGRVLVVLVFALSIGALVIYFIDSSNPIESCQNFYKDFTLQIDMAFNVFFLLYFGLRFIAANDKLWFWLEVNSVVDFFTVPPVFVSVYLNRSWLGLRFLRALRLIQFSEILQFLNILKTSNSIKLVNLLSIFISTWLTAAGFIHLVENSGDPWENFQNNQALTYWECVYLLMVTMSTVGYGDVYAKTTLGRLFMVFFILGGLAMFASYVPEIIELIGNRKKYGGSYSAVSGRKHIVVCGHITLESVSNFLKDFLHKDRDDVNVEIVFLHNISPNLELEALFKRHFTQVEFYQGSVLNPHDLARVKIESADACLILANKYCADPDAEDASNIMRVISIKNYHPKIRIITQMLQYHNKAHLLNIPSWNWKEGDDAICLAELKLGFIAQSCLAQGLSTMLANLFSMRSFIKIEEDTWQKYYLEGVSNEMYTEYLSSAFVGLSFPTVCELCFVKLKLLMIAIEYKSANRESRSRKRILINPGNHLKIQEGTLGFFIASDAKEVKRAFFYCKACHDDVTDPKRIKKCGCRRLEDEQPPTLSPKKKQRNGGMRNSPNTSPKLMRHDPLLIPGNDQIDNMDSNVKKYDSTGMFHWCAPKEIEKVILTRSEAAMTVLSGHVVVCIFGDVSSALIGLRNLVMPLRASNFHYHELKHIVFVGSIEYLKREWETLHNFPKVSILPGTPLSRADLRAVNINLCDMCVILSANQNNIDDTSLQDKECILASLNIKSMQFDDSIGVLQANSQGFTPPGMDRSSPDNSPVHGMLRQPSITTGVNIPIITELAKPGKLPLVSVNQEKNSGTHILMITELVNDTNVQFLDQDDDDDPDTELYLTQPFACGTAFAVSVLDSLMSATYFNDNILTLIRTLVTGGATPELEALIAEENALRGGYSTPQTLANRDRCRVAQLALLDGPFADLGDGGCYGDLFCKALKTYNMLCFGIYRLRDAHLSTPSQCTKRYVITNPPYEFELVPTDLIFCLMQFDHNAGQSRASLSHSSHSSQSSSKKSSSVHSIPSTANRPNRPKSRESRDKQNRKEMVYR", "format": "cell-based", "summary_of_the_method": "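Oocyte inside-out patches at ∼22–25°C. Pipette (mM): 140 K-methanesulfonate, 20 KOH, 10 HEPES, 2 MgCl2, pH 7.0. Cytosolic Ca2+ buffered with 5 mM HEDTA (10 µM) or unbuffered (300 µM). Test compound equilibrated for 4 min at set holding potential/Ca2+ before G-V from brief test steps. Concentration series (at least four) used steps to 160 mV at −70 to 70 mV. Hill and allosteric-scheme fits.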"}, "[2]": {"details": "cited from earlier work"}, "[3]": {"test_system": "pH-regulated Slo3 K^+ channel", "details": "cited from earlier work"}, "[4]": {"biological_target": "BK channel voltage sensors (mSlo1) (Mus musculus, UniProt Q08460)", "sequence (Q08460 whole entry)": "as above", "test": "Gating current measurements in inside-out macropatches", "format": "cell-based", "details": "with 500 nM paxilline, 0 Ca^2+", "summary_of_the_method": "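Inside-out macropatches from oocytes, room temperature (∼22–25°C). Pipette solution (mM): 127 TEA-OH, 125 methanesulfonic acid, 2 MgCl2, 10 HEPES, pH 7.0. Internal solution (mM): 141 NMDG, 135 methanesulfonic acid, 10 HEPES, 5 EGTA, pH 7.0. Voltage commands filtered at 20 kHz. Gating currents filtered at 10 kHz and sampled at 100 kHz. P/5 subtraction of capacitive and leak currents from −80 mV holding.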"}, "[5]": {"biological_target": "Slo1-A313C channels (unmodified, MTSET-, MTSEA- or MTSES-modified) (Mus musculus, UniProt Q08460, A378C/C495S)", "sequence (Q08460 whole entry A378C/C495S)": "as the sequence (Q08460 whole entry) above, with A378C, C495S counted along it", "test": "Paxilline block of Slo1-A313C currents before and after MTS modification", "format": "cell-based", "details": "100 nM paxilline; for fractional block: 0 mV"}, "BK channels (Slo1)": {"biological_target": "BK channels (Slo1) (Mus musculus, UniProt Q08460)", "sequence (Q08460 whole entry)": "as the sequence (Q08460 whole entry) above", "test": "Paxilline inhibition of BK current in the presence of bbTBA or 2 M sucrose", "format": "cell-based"}, "BK channels (mSlo1) [6]": {"biological_target": "T1, BK channels (mSlo1)", "test": "NPo measurements at negative potentials in macropatches", "format": "cell-based"}, "BK channels (mSlo1) [7]": {"biological_target": "T1, BK channels (mSlo1)", "test": "Kinetics of onset of and recovery from paxilline inhibition of BK current", "format": "cell-based", "summary_of_the_method": "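Oocyte inside-out patches with fast perfusion, room temperature. BK availability monitored by brief steps to 160 mV. Onset came from wash-in of 100 nM test compound at −80 mV, 300 µM Ca2+, fitted with single exponentials. Block rate was measured over 5–2,000 nM at −80 and −100 mV, with step interval cut to 0.2 s at highest concentrations. Recovery followed a switch in equilibration voltage or washout. Kd was derived from kinetic rates.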"}, "[8]": {"biological_target": "T2, Slo1-C430S-A313C channels (Mus musculus, UniProt Q08460, A378C/C495S)", "T2 sequence (Q08460 whole entry A378C/C495S)": "as the sequence (Q08460 whole entry) above, with A378C, C495S counted along it", "test": "MTSET modification of A313C in closed BK channels, without and with paxilline", "format": "cell-based", "details": "500 nM paxilline, −80 mV, 0 Ca^2+", "summary_of_the_method": "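Slo1-C430S-A313C channels in oocyte inside-out patches. 1 mM MTSET applied for 120 s at −80 mV holding in 0 Ca2+. Currents recorded with 300 µM Ca2+ before and after modification, with steps up to 200 mV. Separate control G-V sets were collected for modification without and with test compound.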"}, "[9]": {"biological_target": "T2, Slo1-C430S-A313C channels", "details": "1 mM MTSET, ref Zhou et al., 2011, cited from earlier work"}, "BK channels [10]": {"test_system": "BK channels", "test": "bbTBA block of BK channels", "format": "cell-based", "details": "assuming a zδ of 0.148 e assigned to the forward rate"}, "BK channels [11]": {"test_system": "BK channels", "details": "at 100 mV; ref Wilkens and Aldrich, 2006; cited from earlier work"}, "CNG channels": {"test_system": "CNG channels", "details": "ref Fodor et al., 1997a,b; cited from earlier work"}, "[12]": {"details": "in 100 nM paxilline, 10 µM Ca^2+, holding potential 0 mV"}, "[13]": {"details": "with 50 nM paxilline, all solutions 10 mM DTT, n = 7 patches"}}, "note": "Values joined by “and” are separate entries in the source; they are usually repeats but may differ in a detail not shown here. Equal entries are not always repeated. Where two headings read alike, the source gives them in different places.", "data": [{"compound": "CC(C)(O)[C@H]1O[C@H]2CC[C@@]3(C)[C@@](O)(CC[C@H]4Cc5c([nH]c6ccccc56)[C@@]43C)C2=CC1=O", "note": "[paxilline]", "values": [{"measurement": "effect of G311 mutation on paxilline inhibition", "setting": "BK channel G311 mutant", "value": "totally abolishes paxilline inhibition"}, {"measurement": "inhibition of current", "setting": "BK channels (mSlo1) [1]; 10 nM paxilline, 0 mV, 10 µM Ca^2+ (Po <0.02), 4 min", "value": "over half"}, {"measurement": "inhibition of current", "setting": "BK channels (mSlo1) [1]; 100 nM paxilline, 0 mV, 10 µM Ca^2+ (Po <0.02), 4 min", "value": "essentially complete inhibition"}, {"measurement": "inhibition of current", "setting": "BK channels (mSlo1) [1]; 100 nM paxilline, holding potential 80 mV, 300 µM Ca^2+, 1 min of application", "value": "almost no inhibition"}, {"measurement": "IC50", "setting": "BK channels (mSlo1) [1]; IC50 (Hill fit), equilibration 0 mV, 300 µM Ca^2+ (Po ∼0.65)", "value": "58.4 ± 2.9", "unit": "nM"}, {"measurement": "IC50", "setting": "BK channels (mSlo1) [1]; IC50 (Hill fit), equilibration 40 mV, 300 µM Ca^2+ (Po ∼0.83)", "value": "470 ± 94.9", "unit": "nM"}, {"measurement": "IC50", "setting": "BK channels (mSlo1) [1]; IC50 (Hill fit), equilibration 70 mV, 300 µM Ca^2+ (Po ∼0.89)", "value": "5370 ± 1000", "unit": "nM"}, {"measurement": "IC50", "setting": "BK channels (mSlo1) [1]; IC50 (Hill fit), equilibration −70 mV, 300 µM Ca^2+ (Po ∼0.1)", "value": "11.7 ± 1.9", "unit": "nM"}, {"measurement": "IC50", "setting": "BK channels (mSlo1) [1]; IC50 for paxilline, as maximal Po was approached", "value": "~10000", "unit": "nM"}, {"measurement": "IC50", "setting": "BK channels (mSlo1) [1]; IC50 for paxilline, channels largely closed", "value": "~10", "unit": "nM"}, {"measurement": "reduction in the C-O equilibrium constant L(0)", "setting": "BK channels (mSlo1) [1]; binding of one paxilline molecule", "value": "> 500", "unit": "fold"}, {"measurement": "direct inhibition of the open state", "setting": "BK channels (mSlo1) [1]; concentrations up to 10 µM", "value": "not directly inhibited"}, {"measurement": "n", "setting": "BK channels (mSlo1) [1]; fit of Scheme 1 (Eq. 1) to four equilibration conditions", "value": "1.09 ± 0.11"}, {"measurement": "Vh of G-V curve", "setting": "BK channels (mSlo1) [1]; [12]", "value": "24.75 ± 0.13", "unit": "mV"}, {"measurement": "z of G-V curve", "setting": "BK channels (mSlo1) [1]; [12]", "value": "0.86 ± 0.01", "unit": "e"}, {"measurement": "affinity for closed conformation relative to open conformation", "setting": "BK channels (mSlo1) [1]; model-dependent analysis (Scheme 1)", "value": "> 500 fold and ~500 fold"}, {"measurement": "difference between closed- and open-state affinity", "setting": "BK channels (mSlo1) [1]; model-independent analysis of IC50 vs state occupancy, and overall conclusion", "value": "~1,000 fold"}, {"measurement": "Vh of G-V curve", "setting": "BK channels (mSlo1) [1]; [13]", "value": "21.21 ± 1.85", "unit": "mV"}, {"measurement": "z of G-V curve", "setting": "BK channels (mSlo1) [1]; [13]", "value": "0.79 ± 0.07", "unit": "e"}, {"measurement": "logP", "setting": "[2]", "value": 3.62}, {"measurement": "sensitivity to paxilline inhibition", "setting": "[3]", "value": "resistant"}, {"measurement": "Vh of Qoff", "setting": "[4]", "value": "130.2 ± 9.1", "unit": "mV"}, {"measurement": "Vh of Qon", "setting": "[4]", "value": "131.4 ± 2.1", "unit": "mV"}, {"measurement": "z of Qoff", "setting": "[4]", "value": "0.56 ± 0.035", "unit": "e"}, {"measurement": "z of Qon", "setting": "[4]", "value": "0.54 ± 0.025", "unit": "e"}, {"measurement": "fractional block", "setting": "[5]; MTSEA-modified Slo1-A313C, 10 µM Ca^2+ (Po ∼0.48)", "value": "~0.5"}, {"measurement": "inhibition relative to unmodified Slo1-A313C", "setting": "[5]; MTSES-modified Slo1-A313C (Po ∼0.12)", "value": "only slightly weaker"}, {"measurement": "fractional block", "setting": "[5]; MTSET-modified Slo1-A313C, 10 µM Ca^2+ (Po ∼0.9)", "value": "< 0.1"}, {"measurement": "block of Slo1-A313C current", "setting": "[5]; unmodified A313C", "value": "strong block"}, {"measurement": "reduction of current", "setting": "BK channels (Slo1); 100 nM paxilline alone for ∼40 s, 0 mV, 10 µM Ca^2+", "value": "~80", "unit": "%"}, {"measurement": "reduction of the number of channels blocked by paxilline", "setting": "BK channels (Slo1); 100 nM paxilline applied together with 100 µM bbTBA, 0 mV, 10 µM Ca^2+", "value": "~50", "unit": "%"}, {"measurement": "inhibition of BK current", "setting": "BK channels (Slo1); 100 nM paxilline with 2 M sucrose in the cytosolic solution, 300 µM Ca^2+", "value": "only a weak inhibition"}, {"measurement": "normalized NPo", "setting": "BK channels (mSlo1) [6]; 100 nM paxilline, −80 mV, 300 µM Ca^2+", "value": "< 0.05"}, {"measurement": "IC50", "setting": "BK channels (mSlo1) [6]; IC50 for reduction in normalized NPo, −80 mV, Hill fit with n = 1", "value": "5.5 ± 1.1", "unit": "nM"}, {"measurement": "inhibition at 0.1 µM", "setting": "BK channels (mSlo1) [6]; read-out: inhibition of BK current (NPo)", "value": "> 95", "unit": "%"}, {"measurement": "Hill coefficient n", "setting": "BK channels (mSlo1) [6]; −80 mV, 10 or 300 µM Ca^2+, Hill fit of normalized NPo", "value": "0.85 ± 0.25"}, {"measurement": "Kd", "setting": "BK channels (mSlo1) [7]", "value": 12.9, "unit": "nM"}, {"measurement": "τon, time constant of onset of inhibition by wash-in", "setting": "BK channels (mSlo1) [7]; 100 nM paxilline, −80 mV, 300 µM Ca^2+, four patches, mean ± STD", "value": "26.3 ± 6.6", "unit": "s"}, {"measurement": "time constant of onset of inhibition after change in equilibration condition", "setting": "BK channels (mSlo1) [7]; constant 100 nM paxilline, 80 to −80 mV, 300 µM Ca^2+, four patches, mean ± STD", "value": "6.85 ± 1.79", "unit": "s"}, {"measurement": "difference in recovery time constant between 20 and 100 nM paxilline", "setting": "BK channels (mSlo1) [7]; recovery at 0 mV in the constant presence of paxilline, seven patches", "value": 1.6, "unit": "fold"}, {"measurement": "rate of inhibition of closed channels (slope of blocking rate vs [paxilline])", "setting": "BK channels (mSlo1) [7]; −80 and −100 mV, 300 µM Ca^2+, 5 to 2,000 nM paxilline", "value": "2e+06", "unit": "M⁻¹ s⁻¹"}, {"measurement": "mean time constant of recovery", "setting": "BK channels (mSlo1) [7]; −80 mV", "value": 37.0, "unit": "s"}, {"measurement": "effect on MTSET modification of A313C in closed channels", "setting": "[8]; 1 mM MTSET for 120 s", "value": "no difference in modification with or without paxilline"}, {"measurement": "inhibition of BK current during MTSET application", "setting": "[8]", "value": "completely inhibited"}]}, {"compound": "C[N+](C)(C)CCSS(C)(=O)=O.[Br-]", "note": "[MTSET, [2-(trimethylammonium)ethyl] MTS bromide]", "values": [{"measurement": "reduction in maximal conductance", "setting": "[9]; closed BK channels", "value": "> 50", "unit": "%"}, {"measurement": "time constant of modification of A313C of closed BK channels", "setting": "[9]", "value": "~23", "unit": "s"}]}, {"compound": "OC[C@H]1O[C@@](CO)(O[C@H]2O[C@H](CO)[C@@H](O)[C@H](O)[C@H]2O)[C@@H](O)[C@@H]1O", "note": "[sucrose]", "values": [{"measurement": "Vh of activation", "setting": "BK channels (Slo1); with 2 M sucrose, 300 µM Ca^2+, tail currents at −120 mV", "value": "−12.8 ± 3.3", "unit": "mV"}]}, {"compound": "CCCC[N+](CCCC)(CCCC)Cc1ccc(C(=O)c2ccccc2)cc1", "note": "[bbTBA, N-(4-[benzoyl]benzyl)-N,N,N-tributylammonium]", "values": [{"measurement": "0-voltage forward rate", "setting": "BK channels [10]", "value": "6.7e+07", "unit": "M⁻¹ s⁻¹"}, {"measurement": "forward rate of block", "setting": "BK channels [11]", "value": "1.2e+08", "unit": "M⁻¹ s⁻¹"}]}, {"compound": "CCCCNc1ccc(C(=O)OCCN(C)C)cc1", "note": "[tetracaine]", "values": [{"measurement": "affinity for closed channels relative to open channels", "setting": "CNG channels", "value": "~1,000 fold"}]}]}
